ChEMBL document CHEMBL1142556, “cis-parthenolid-9-one from Anvillea garcinii” (2000)
≈ marks a conversion by molar mass, not a printed value.

Key:
[1] = Cytotoxicity against human leukemia cells; type: functional, Leukemia cell; conditions: for EC50: Homo sapiens, Leukemia cell, read-out: ED50 (the source's name)
In short: (§1)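 Tested in vitro by the National Cancer Institute screen. Values are averages over each cell-line subpanel. Potency is reported two ways: C50, the half-maximal effective dose in μmol/L, and ED50, the dose that inhibits net cell growth to 50% of control growth in μg/mL.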

[2] = Cytotoxicity against human melanoma cells; type: functional, Melanoma cell; conditions: for EC50: Homo sapiens, Melanoma cell, read-out: ED50 (the source's name); in short: as §1
[3] = Cytotoxicity against human central nervous system cancer cells; type: functional, Cancer cell lines; conditions: for EC50: Homo sapiens, Cancer cell lines, read-out: ED50 (the source's name); in short: as §1
[4] = Cytotoxicity against human breast cancer cells; type: functional, Cancer cell lines; conditions: for EC50: Homo sapiens, Cancer cell lines, read-out: ED50 (the source's name); in short: as §1
[5] = Cytotoxicity against human renal cancer cells; type: functional, Cancer cell lines; conditions: for EC50: Homo sapiens, Cancer cell lines, read-out: ED50 (the source's name); in short: as §1
[6] = Cytotoxicity against human colon cancer cells; type: functional, Cancer cell lines; conditions: for EC50: Homo sapiens, Cancer cell lines, read-out: ED50 (the source's name); in short: as §1
[7] = Cytotoxicity against human lung cancer cells; type: functional, Cancer cell lines; conditions: for EC50: Homo sapiens, Cancer cell lines, read-out: ED50 (the source's name); in short: as §1
[8] = Cytotoxicity against human prostate cancer cells; type: functional, Cancer cell lines; conditions: for EC50: Homo sapiens, Cancer cell lines, read-out: ED50 (the source's name); in short: as §1
[9] = Cytotoxicity against human ovarian cancer cells; type: functional, Cancer cell lines; conditions: for EC50: Homo sapiens, Cancer cell lines, read-out: ED50 (the source's name); in short: as §1

Compound: C=C1C(=O)O[C@H]2[C@H]1CC(=O)/C(C)=C/CC[C@@]1(C)O[C@@H]21
- C50 [1]: 0.08 µmol/L
- EC50 [1]: 0.02 µg/mL (≈ 0.0762 µM)
- C50 [2]: 0.57 µmol/L
- EC50 [2]: 0.15 µg/mL (≈ 0.572 µM)
- C50 [3]: 2.9 µmol/L
- EC50 [3]: 0.76 µg/mL (≈ 2.9 µM)
- C50 [4]: 0.6 µmol/L
- EC50 [4]: 0.16 µg/mL (≈ 0.61 µM)
- C50 [5]: 0.41 µmol/L
- EC50 [5]: 0.11 µg/mL (≈ 0.419 µM)
- C50 [6]: 0.32 µmol/L
- EC50 [6]: 0.08 µg/mL (≈ 0.305 µM)
- C50 [7]: 1.8 µmol/L
- EC50 [7]: 0.47 µg/mL (≈ 1.79 µM)
- C50 [8]: 2.2 µmol/L
- EC50 [8]: 0.57 µg/mL (≈ 2.17 µM)
- C50 [9]: 1.4 µmol/L
- EC50 [9]: 0.37 µg/mL (≈ 1.41 µM)

Compound: C=C1C(=O)O[C@H]2[C@H]1CC(=O)/C(C)=C\CC[C@@]1(C)O[C@@H]21
- C50 [1]: 1.94 µmol/L
- EC50 [1]: 0.51 µg/mL (≈ 1.94 µM)
- C50 [2]: 10.6 µmol/L
- EC50 [2]: 2.77 µg/mL (≈ 10.6 µM)
- C50 [3]: 17.1 µmol/L
- EC50 [3]: 4.47 µg/mL (≈ 17 µM)
- C50 [4]: 9.81 µmol/L
- EC50 [4]: 2.57 µg/mL (≈ 9.8 µM)
- C50 [5]: 8.05 µmol/L
- EC50 [5]: 2.11 µg/mL (≈ 8.04 µM)
- C50 [6]: 7.3 µmol/L
- EC50 [6]: 1.91 µg/mL (≈ 7.28 µM)
- C50 [7]: 13.4 µmol/L
- EC50 [7]: 3.51 µg/mL (≈ 13.4 µM)
- C50 [8]: 14.4 µmol/L
- EC50 [8]: 3.77 µg/mL (≈ 14.4 µM)
- C50 [9]: 11.9 µmol/L
- EC50 [9]: 3.13 µg/mL (≈ 11.9 µM)
